Measured values taken from ChEMBL document CHEMBL1127371, “Acyl CoA:cholesterol acyltransferase (ACAT) inhibitors: synthesis and structure-activity relationship studies of a new series of trisubstituted imidazoles” (J Med Chem, 1994).
Where “and” joins values, the source holds several entries; their conditions need not be identical. Equal entries are not always repeated.

What was measured:
[1] = target: T1, Sterol O-acyltransferase 1 (Rattus norvegicus, UniProt O70536); experiment: In vitro inhibition of Acyl coenzyme A:cholesterol acyltransferase in rat hepatic microsomes; set-up: species or system Liver
T1 sequence (O70536 whole entry): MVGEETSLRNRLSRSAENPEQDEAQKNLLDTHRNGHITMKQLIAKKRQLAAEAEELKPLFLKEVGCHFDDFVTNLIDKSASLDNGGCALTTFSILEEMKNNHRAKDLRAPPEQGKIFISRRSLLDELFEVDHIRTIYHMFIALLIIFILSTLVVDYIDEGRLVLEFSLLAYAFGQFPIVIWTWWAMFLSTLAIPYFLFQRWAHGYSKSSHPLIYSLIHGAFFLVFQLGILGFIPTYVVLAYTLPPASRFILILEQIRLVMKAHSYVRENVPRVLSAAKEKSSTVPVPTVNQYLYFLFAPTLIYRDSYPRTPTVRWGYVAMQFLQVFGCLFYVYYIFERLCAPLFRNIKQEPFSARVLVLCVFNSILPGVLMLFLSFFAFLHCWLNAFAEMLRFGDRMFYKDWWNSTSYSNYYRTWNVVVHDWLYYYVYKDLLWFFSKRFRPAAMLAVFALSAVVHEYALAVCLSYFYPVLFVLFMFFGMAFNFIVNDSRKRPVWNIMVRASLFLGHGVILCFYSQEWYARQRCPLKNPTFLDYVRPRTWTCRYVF
Method in brief: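 Rat hepatic microsomes were incubated with labelled oleoyl-CoA, and formation of labelled cholesterol oleate was measured (pmol/min/mg). Assays were run in duplicate with at least four inhibitor concentrations bracketing the IC50.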

Mesocricetus auratus [2] = species: Mesocricetus auratus; experiment: Evaluated for Syrian hamsters fed with a 2.5% cholesterol-supplemented chow diet for 3 days
Cricetinae gen. sp. = experiment: Tested anti-hypercholesterolaemic value(AHV) is the ratio of observed reduction in serum cholesterol to difference between control and baseline levels x100 at 10 mg/kg/day dose; type: functional
Mesocricetus auratus [3] = species: Mesocricetus auratus; experiment: Evaluated for Syrian hamsters fed with a 0.8% cholesterol-supplemented chow diet for 7 days
Mesocricetus auratus [4] = species: Mesocricetus auratus; experiment: Evaluated for Syrian hamsters fed with 0.8% cholesterol-supplemented chow diet for 7 days
Mesocricetus auratus [5] = species: Mesocricetus auratus; experiment: Evaluated for Syrian hamsters fed with 2.5% cholesterol-supplemented chow diet for 3 days

SMILES | IC50 [1] [nM] | other results
CCCCCCCN(CCCCCSc1nc(-c2ccccc2)c(-c2ccccc2)n1C)C(=O)Nc1ccc(F)cc1F | 3600 | –
CCCCCCCN(CCCCCSc1nc(-c2ccccc2)c(-c2ccccc2)[nH]1)C(N)=Nc1ccccc1 | 3160 | –
CCCCCCCN(CCCCCSc1nc(-c2ccccc2)c(-c2ccccc2)[nH]1)C(=O)Cc1ccc(F)cc1F | 25 | –
CCCCCCCN(CCCCCSc1nc(-c2ccccc2)cn1-c1ccccc1)C(=O)Nc1ccc(F)cc1F | 42000 | –
CCCCCCCN(CCCCCCCCSc1nc(-c2ccccc2)c(-c2ccccc2)[nH]1)C(=O)Nc1ccc(F)cc1F | 8 | Serum cholesterol (Mesocricetus auratus [2]): 271 mg %
CCCCCCCN(CCCCCSc1nc(-c2ccccc2)c(-c2ccccc2)[nH]1)/C(S)=N\c1c(F)cc(F)cc1F | 30 | –
CCCCCCCN(CCCCCSc1nc(-c2ccccc2)c(-c2ccccc2)[nH]1)C(=O)NC | 40 | –
CCCCCCCN(CCCCC[S+]([O-])c1nc(-c2ccccc2)c(-c2ccccc2)[nH]1)C(=O)Nc1ccc(F)cc1F (stereo not drawn) | 8 | AHV (Cricetinae gen. sp.): 49%; Serum cholesterol (Mesocricetus auratus [3]): 278 mg %
CCCCCCCN(CCCCCSc1nc(-c2ccccc2)c(-c2ccccc2)[nH]1)C(=O)Nc1c(C(C)C)cccc1C(C)C | 230 | –
CCCCCCCN(CCCCCSc1nc(-c2ccccc2)c(-c2ccccc2)[nH]1)C(=O)CC1CCCCC1 | 30 | –
CCCCCCCN(CCCCCSc1nc(-c2ccccc2)c(-c2ccccc2)[nH]1)C(=O)NC(C)C | 20 | –
O=C(Nc1ccc(F)cc1F)N(CCCCCSc1nc(-c2ccccc2)c(-c2ccccc2)[nH]1)CCCc1ccccc1 | 30 | –
CCCCCCCN(CCSc1nc(-c2ccccc2)c(-c2ccccc2)[nH]1)C(=O)Nc1ccc(F)cc1F | 70 | –
CCCCCCCCNC(=O)N(CCCCCSc1nc(-c2ccccc2)c(-c2ccccc2)[nH]1)c1ccc(F)cc1F | 40 | –
CCCCCCCN(CCCCCSc1nc(-c2ccccc2)c(-c2ccccc2)[nH]1)C(=O)OCCC | 34 | –
CCCCCCCN(CCCCCSc1ncc[nH]1)C(=O)Nc1ccc(F)cc1F | 2900 | –
CCCCCCCCNC(=O)N(CCCCCSc1nc(-c2ccccc2)c(-c2ccccc2)[nH]1)c1c(F)cc(F)cc1F | 20 | –
O=C(Nc1ccc(F)cc1F)N(CCCCCSc1nc(-c2ccccc2)c(-c2ccccc2)[nH]1)CCc1ccccc1 | 170 | –
CCCCCCCN(CCCCCSc1ncc(-c2ccccc2)n1-c1ccccc1)C(=O)Nc1ccc(F)cc1F | 7200 | –
CCCCCCCN(CCCCCSc1nc(-c2ccccc2)c(-c2ccccc2)[nH]1)C(=O)Nc1ccccc1 | 23 | –
CCCCCCCN(CCCCCCc1nc(-c2ccccc2)c(-c2ccccc2)[nH]1)C(=O)Nc1ccc(F)cc1F | 280 | –
CC(C)c1cccc(C(C)C)c1NC(=O)NCCCCCSc1nc(-c2ccccc2)c(-c2ccccc2)[nH]1 | 510 | –
CCCCCCCN(CCCCCSc1nc(-c2ccccc2)c(-c2ccccc2)[nH]1)C(=O)Cc1ccc(-c2ccccc2)cc1 | 160 | –
CCCCCCCN(CCCCCSc1nc(-c2ccccc2)c(-c2ccccc2)[nH]1)C(=O)NCCC | 10 | AHV (Cricetinae gen. sp.): 74%; Serum cholesterol (Mesocricetus auratus [3]): 199 mg %
CCCCCCCN(Cc1cccc(CSc2nc(-c3ccccc3)c(-c3ccccc3)[nH]2)c1)C(=O)Nc1ccc(F)cc1F | 30 | –
CCCCCCCN(Cc1ccccc1CSc1nc(-c2ccccc2)c(-c2ccccc2)[nH]1)C(=O)Nc1ccc(F)cc1F | 3600 | –

SMILES | IC50 [1] [nM] | other results
CCCCCCCN(CCCCCSc1nc(-c2ccccc2)c(-c2ccccc2)[nH]1)C(=O)c1ccccc1 | 50 | –
CCCCCCCN(CCCCCSc1nc(-c2ccccc2)c(-c2ccccc2)[nH]1)C(=O)c1ccc(F)cc1F | 60 | –
CCCCCCCN(CCCCCSc1nc(-c2ccccc2)c(-c2ccccc2)n1-c1ccccc1)C(=O)Nc1ccc(F)cc1F | > 50000 | –
CCCCCCCN(CCCCCNc1nc(-c2ccccc2)c(-c2ccccc2)[nH]1)C(=O)Nc1ccc(F)cc1F | 3500 | –
O=C(Nc1ccc(F)cc1F)N(CCCCCSc1nc(-c2ccccc2)c(-c2ccccc2)[nH]1)Cc1ccccc1 | 200 | –
O=C(Nc1ccc(F)cc1F)N(CCCCCSc1nc(-c2ccccc2)c(-c2ccccc2)[nH]1)CCCCc1ccccc1 | 50 | –
CCCCCCCN(CCCCCSc1nc(-c2ccccc2)c(-c2ccccc2)[nH]1)C(=O)C(C)C | 100 | –
CCCCCCCN(CCCCCS(=O)(=O)c1nc(-c2ccccc2)c(-c2ccccc2)[nH]1)C(=O)Nc1ccc(F)cc1F | 16 | AHV (Cricetinae gen. sp.): 30%; Serum cholesterol (Mesocricetus auratus [3]): 318 mg %
CCCCCCCN(CCCCCSc1nc(-c2ccccc2)c(-c2ccccc2)[nH]1)C(=O)Nc1ccc([N+](=O)[O-])cc1 | 80 | AHV (Cricetinae gen. sp.): 38%; Serum cholesterol (Mesocricetus auratus [3]): 277 mg %
CCCCCCCCNC(=O)N(CCCCCSc1nc(-c2ccccc2)c(-c2ccccc2)[nH]1)c1ccccc1 | 10 | Serum cholesterol (Mesocricetus auratus [2]): 268 mg %
CCCCCCCN(CCCCCSc1nc(-c2ccccc2)c(-c2ccccc2)[nH]1)C(=O)OC1CCCCC1 | 50 | –
CCCCCCCN(CCCCCSc1nc(-c2ccccc2)c(-c2ccccc2)[nH]1)C(=O)Nc1ccc(F)cc1F [LECIMIBIDE] | – | AHV (Cricetinae gen. sp.): 59% and 61%; Serum cholesterol (Mesocricetus auratus [4]): 253 mg %; Serum cholesterol (Mesocricetus auratus [5]): 205 mg %
CCCCCCCCNC(=O)N(CCCCCSc1nc(-c2ccccc2)c(-c2ccccc2)[nH]1)Cc1ccccc1 | 150 | –
CC(C)NC(=O)N(CCCCCSc1nc(-c2ccccc2)c(-c2ccccc2)[nH]1)c1ccc(F)cc1F | 40 | –
CCCCCCCN(CCCCCSc1nc(-c2ccccc2)c(-c2ccccc2)[nH]1)C(N)=O | 910 | –
CC(C)NC(=O)N(CCCCCSc1nc(-c2ccccc2)c(-c2ccccc2)[nH]1)c1ccccc1 | 80 | –
CCCCCCCN(Cc1ccc(CSc2nc(-c3ccccc3)c(-c3ccccc3)[nH]2)cc1)C(=O)Nc1ccc(F)cc1F | 200 | –
CCCCCCCN(CCCCCSc1nc(-c2ccccc2)c(-c2ccccc2)[nH]1)C(=O)Oc1ccccc1 | 20 | –
CCCCCCCN(CCCCCSc1nc(-c2ccccc2)c(-c2ccccc2)[nH]1)C(=O)NC1CCCCC1 | 10 | –
CCCN(CCCCCSc1nc(-c2ccccc2)c(-c2ccccc2)[nH]1)C(=O)Nc1ccc(F)cc1F | 30 | –
CCCCCCCN(CCCCCSc1nc(-c2ccccc2)c(-c2ccccc2)[nH]1)C(=O)CCC | 30 | AHV (Cricetinae gen. sp.): 43%; Serum cholesterol (Mesocricetus auratus [3]): 245 mg %
CCCCCCCN(CCCCCSc1nc(-c2ccccc2)c(-c2ccccc2)[nH]1)C(=O)Nc1ccc(-c2ccccc2)cc1 | 70 | –
O=C(NCCCCCSc1nc(-c2ccccc2)c(-c2ccccc2)[nH]1)Nc1ccc(F)cc1F | 400 | –
CCCCCCCN(CCCCCSc1nc(-c2ccccc2)c(-c2ccccc2)[nH]1)C(=O)Nc1c(F)cc(F)cc1F | 16 | AHV (Cricetinae gen. sp.): 51%; Serum cholesterol (Mesocricetus auratus [2]): 218 mg %
CCCCCCCN(CC(C)(C)CCSc1nc(-c2ccccc2)c(-c2ccccc2)[nH]1)C(=O)Nc1ccc(F)cc1F | 70 | –
CCCCCCCN(CCCCCSc1nc(-c2ccccc2)c(-c2ccccc2)[nH]1)/C(S)=N\c1ccc(F)cc1F | 58 | –
